A word on the MIC: it is the smallest concentration in the dilution series that meets the test's criterion for growth inhibition.

Each structure is given as a SMILES string. Converted amounts (≈) assume the structure as drawn. Where a SMILES comes first, the peptide text is derived from it. Bridges are numbered along the chain shown (N, C = ends). [ ]: non-standard residue; d: D form. The star is where a group is joined. X1 = CC[C@H](C)CCCCC(=O)*; Dab = NCC[C@H](N)C(=O)O

Experimental findings from ChEMBL document CHEMBL4765236, “Insights into the Antimicrobial Activity and Cytotoxicity of Engineered α-Helical Peptide Amphiphiles” (J Med Chem, 2016) are described below.

Data set [1] deals with Escherichia coli. Put plainly: Antibacterial activity against Escherichia coli O157:H7 CICC 21530 assessed as bacterial growth inhibition incubated for 18 to 24 hrs by microtiter broth dilution method. In kind it is functional. To be noted: time 18-24 hrs. The procedure, abridged: (§1)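 Log-phase bacteria grown at 37 °C in MHB, diluted to 10^5 CFU/mL, mixed 1:1 with serial peptide dilutions (peptide diluted in 0.01% acetic acid, 0.2% BSA); 37 °C for 18-24 h. MIC read by OD492 as lowest concentration giving no growth; mean of 3-5 independent experiments.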
On the technique in general: Broth dilution looks for growth in wells or tubes with falling amounts of substance.

Data set [2] concerns Escherichia coli. Put plainly: Antibacterial activity against Escherichia coli ATCC 25922 assessed as bacterial growth inhibition incubated for 18 to 24 hrs by microtiter broth dilution method. In kind it is functional. To be noted: time 18-24 hrs. The procedure, abridged: (§2)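 Log-phase cells (grown overnight at 37 °C, subcultured in MHB) diluted to 10^5 CFU/mL in MHB and mixed 1:1 with serial peptide dilutions prepared in 0.01% acetic acid/0.2% BSA. Incubated 37 °C for 18-24 h. MIC is the lowest concentration giving no growth by OD492. Reported as the average of 3-5 independent experiments.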

The test system of data set [3] is Escherichia coli. Put plainly: Antibacterial activity against Escherichia coli ATCC 35150 assessed as bacterial growth inhibition incubated for 18 to 24 hrs by microtiter broth dilution method. In kind it is functional. To be noted: time 18-24 hrs. The procedure, abridged:
as §2

Data set [4] relates to Salmonella paratyphi. Put plainly: Antibacterial activity against Salmonella paratyphi A CICC 20501 assessed as bacterial growth inhibition incubated for 18 to 24 hrs by microtiter broth dilution method. To be noted: Salmonella enterica, time 18-24 hrs. In kind it is functional, Salmonella enterica subsp. enterica serovar Paratyphi A. The procedure, abridged: as §1
Data set [5] relates to Salmonella enterica subsp. enterica serovar Paratyphi B. Put plainly: Antibacterial activity against Salmonella paratyphi B CICC 21495 assessed as bacterial growth inhibition incubated for 18 to 24 hrs by microtiter broth dilution method. In kind it is functional. Particulars: time 18-24 hrs. The procedure, abridged:
as §1

The test system of data set [6] is Salmonella paratyphi. Put plainly: Antibacterial activity against Salmonella paratyphi C CICC 21512 assessed as bacterial growth inhibition incubated for 18 to 24 hrs by microtiter broth dilution method. In kind it is functional. To be noted: Salmonella enterica, time 18-24 hrs. The procedure, abridged:
as §1

For another data set, the system named is Shigella flexneri. Put plainly: Antibacterial activity against Shigella flexneri CMCC 51571 assessed as bacterial growth inhibition incubated for 18 to 24 hrs by microtiter broth dilution method. To be noted: time 18-24 hrs. The data set is classed as functional. The procedure, abridged:
as §2

The subject of a further data set is Salmonella enterica. Put plainly: Antibacterial activity against Salmonella choleraesuis ATCC 13312 assessed as bacterial growth inhibition incubated for 18 to 24 hrs by broth dilution method. The data set is classed as functional. Particulars: time 18-24 hrs. The procedure, abridged: as §1
The next data set deals with Salmonella typhimurium. Put plainly: Antibacterial activity against Salmonella typhimurium CMCC 51005 assessed as bacterial growth inhibition incubated for 18 to 24 hrs by microtiter broth dilution method. The data set is classed as functional, Salmonella enterica subsp. enterica serovar Typhimurium. Particulars: Salmonella enterica, time 18-24 hrs. The procedure, abridged: as §2

For the next data set, the system named is Salmonella enteritidis. Put plainly: Antibacterial activity against Salmonella enteritidis CICC 21527 assessed as bacterial growth inhibition incubated for 18 to 24 hrs by microtiter broth dilution method. In kind it is functional, Salmonella enterica subsp. enterica serovar Enteritidis. Particulars: Salmonella enterica, time 18-24 hrs. The procedure, abridged: as §2

The test system of another data set is Vibrio parahaemolyticus. Put plainly: Antibacterial activity against Vibrio parahaemolyticus CICC 21617 assessed as bacterial growth inhibition incubated for 18 to 24 hrs by broth dilution method. In kind it is functional. To be noted: time 18-24 hrs. The procedure, abridged: as §2
Data set [7] concerns Staphylococcus aureus. Put plainly: Antibacterial activity against Staphylococcus aureus ATCC 29213 assessed as bacterial growth inhibition incubated for 18 to 24 hrs by microtiter broth dilution method. The data set is classed as functional. Particulars: time 18-24 hrs. The procedure, abridged: as §2
Data set [8] has as its system Staphylococcus aureus. Put plainly: Antibacterial activity against Staphylococcus aureus GIM 1.160 assessed as bacterial growth inhibition incubated for 18 to 24 hrs by microtiter broth dilution method. In kind it is functional. Particulars: time 18-24 hrs. The procedure, abridged:
as §2

Data set [9] relates to Listeria monocytogenes. Put plainly: Antibacterial activity against Listeria monocytogenes CICC 21662 assessed as bacterial growth inhibition incubated for 18 to 24 hrs by microtiter broth dilution method. In kind it is functional. To be noted: time 18-24 hrs. The procedure, abridged: as §2
The test system of data set [10] is Listeria monocytogenes. Put plainly: Antibacterial activity against Listeria monocytogenes CICC 21633 assessed as bacterial growth inhibition incubated for 18 to 24 hrs by microtiter broth dilution method. The data set is classed as functional. Particulars: time 18-24 hrs. The procedure, abridged:
as §2

The next data set deals with Bacillus cereus. Put plainly: Antibacterial activity against Bacillus cereus CMCC 63301 assessed as bacterial growth inhibition incubated for 18 to 24 hrs by microtiter broth dilution method. In kind it is functional. Particulars: time 18-24 hrs. The procedure, abridged:
as §2

For another data set, the system named is Micrococcus luteus. Put plainly: Antibacterial activity against Micrococcus luteus CMCC 28001 assessed as bacterial growth inhibition incubated for 18 to 24 hrs by microtiter broth dilution method. In kind it is functional. To be noted: time 18-24 hrs. The procedure, abridged: as §2
The test system of the next data set is Bacillus pumilus. Put plainly: Antibacterial activity against Bacillus pumilus CMCC 63202 assessed as bacterial growth inhibition incubated for 18 to 24 hrs by microtiter broth dilution method. In kind it is functional. To be noted: time 18-24 hrs. The procedure, abridged:
as §2

A further data set concerns Pseudomonas fluorescens. Put plainly: Antibacterial activity against Pseudomonas fluorescens CICC 21620 assessed as bacterial growth inhibition incubated for 18 to 24 hrs by microtiter broth dilution method. Particulars: time 18-24 hrs. In kind it is functional. The procedure, abridged: as §2
Data set [11] has as its system Staphylococcus aureus. Put plainly: Antibacterial activity against methicillin resistant Staphylococcus aureus ATCC 43300 assessed as bacterial growth inhibition incubated for 18 to 24 hrs by microtiter broth dilution method. In kind it is functional. Particulars: time 18-24 hrs. The procedure, abridged:
as §1

Another data set concerns Candida albicans. Put plainly: Antifungal activity against Candida albicans ATCC 10231 assessed as fungal growth inhibition incubated for 18 to 24 hrs by microtiter broth dilution method. The data set is classed as functional. Particulars: time 18-24 hrs. The procedure, abridged:
as §2

The subject of a further data set is Erythrocyte. Put plainly: Hemolytic activity against human red blood cells assessed as concentration required to cause 10% hemoglobin release measured after 1 hr by microplate reader analysis. In kind it is ADME, cell-based. The procedure, abridged: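 Fresh heparinized human RBCs washed three times in 10 mM PBS pH 7.4 and resuspended to about 1% (v/v) (5.4 × 10^8 cells/mL). Mixed 1:1 with peptide in PBS for 1 h at 37 °C, then centrifuged. Supernatant hemoglobin read at A540. PBS set as 0% and 0.1% Triton X-100 as 100% hemolysis. MHC is the concentration causing 10% hemolysis.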

A short description of data set [12]: Therapeutic index, ratio of MHC10 for human RBC to geometric mean of peptide MIC for Escherichia coli O157:H7 CICC 21530. To be noted: human red blood cells (RBC), pooled result: one value given for 11 cell lines, strains, targets or settings, read-out: TI. In kind it is toxicity. The procedure, abridged:
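Therapeutic index = MHC (peptide concentration giving 10% hemolysis of human RBCs, 1 h, 37 °C, A540) divided by geometric mean of MICs from broth microdilution (10^5 CFU/mL in MHB, 37 °C, 18-24 h, OD492).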

As to `CC[C@H](C)CCCCC(=O)N[C@@H](CCN)C(=O)N[C@H](C(=O)N[C@@H](CCN)C(=O)N[C@H]1CCNC(=O)[C@H]([C@@H](C)O)NC(=O)[C@H](CCN)NC(=O)[C@H](CCN)NC(=O)[C@H](CC(C)C)NC(=O)[C@@H](Cc2ccccc2)NC(=O)[C@H](CCN)NC1=O)[C@@H](C)O` (X1-[Dab]T[Dab][Dab][Dab][dF]L[Dab][Dab]T; lactam 4-C), the MIC in the data set on Escherichia coli [1] was determined as 3.07 µM (≈ 3.69 µg/mL); with Escherichia coli [2] it was 0.38 µM (≈ 0.457 µg/mL); in the data set with Escherichia coli [3], 1.54 µM (≈ 1.85 µg/mL); in the data set on Salmonella paratyphi [4], 0.77 µM (≈ 0.927 µg/mL); in [5] it was 1.54 µM (≈ 1.85 µg/mL); with Salmonella paratyphi [6] it was 3.07 µM (≈ 3.69 µg/mL). In addition, the MIC in the data set on Shigella flexneri was 0.77 µM (≈ 0.927 µg/mL); in the data set with Salmonella enterica, 1.54 µM (≈ 1.85 µg/mL); in the data set on Salmonella typhimurium, 0.77 µM (≈ 0.927 µg/mL); with Salmonella enteritidis, 1.54 µM (≈ 1.85 µg/mL); in the data set with Vibrio parahaemolyticus it was 0.77 µM (≈ 0.927 µg/mL); in the data set on Staphylococcus aureus [7] it was 49.2 µM (≈ 59.2 µg/mL). In addition, the MIC in the data set on Staphylococcus aureus [8] was 49.2 µM (≈ 59.2 µg/mL); in the data set on Listeria monocytogenes [9], 24.6 µM (≈ 29.6 µg/mL); in the data set with Listeria monocytogenes [10] it was 12.3 µM (≈ 14.8 µg/mL); with Bacillus cereus, 49.2 µM (≈ 59.2 µg/mL); in the data set with Micrococcus luteus it was greater than 98.3 µM; in the data set on Bacillus pumilus, 49.2 µM (≈ 59.2 µg/mL). Also, the MIC in the data set with Pseudomonas fluorescens is 49.2 µM (≈ 59.2 µg/mL); in the data set with Staphylococcus aureus [11], greater than 98.3 µM; in the data set with Candida albicans, 49.2 µM (≈ 59.2 µg/mL). In addition, the MHC10 in the data set with Erythrocyte was greater than 98.34 µM. In data set [12], the selectivity ratio worked out at 165.
For the compound `C[C@@H]1[C@H](O)[C@@H](C)/C=C/C=C/C=C/C=C/C=C/C=C/C=C/[C@H](O[C@@H]2O[C@H](C)[C@@H](O)[C@H](N)[C@@H]2O)C[C@@H]2O[C@](O)(C[C@@H](O)C[C@@H](O)[C@H](O)CC[C@@H](O)C[C@@H](O)CC(=O)O[C@H]1C)C[C@H](O)[C@H]2C(=O)O` [AMPHOTERICIN B], the MIC (in the data set with Escherichia coli [1]; in the data set with Escherichia coli [2]; in the data set on Escherichia coli [3]; with Salmonella paratyphi [4]; in [5]; with Salmonella paratyphi [6]) was greater than 139 µM each time. In addition, the MIC with Shigella flexneri, with Salmonella enterica, with Salmonella typhimurium, with Salmonella enteritidis, in the data set on Vibrio parahaemolyticus and in the data set on Staphylococcus aureus [7] was greater than 139 µM each time. Moreover, the MIC in the data set with Staphylococcus aureus [8], with Listeria monocytogenes [9], in the data set on Listeria monocytogenes [10], in the data set on Bacillus cereus, with Micrococcus luteus and in the data set on Bacillus pumilus was greater than 139 µM throughout. In addition, the MIC was greater than 139 µM in the data set on Pseudomonas fluorescens, greater than 139 µM in the data set on Staphylococcus aureus [11] and 4.33 µM (≈ 4 µg/mL) in the data set on Candida albicans. The MHC10 in the data set with Erythrocyte worked out at 0.54 µM.
